Data set [1] has as its system Leishmania amazonensis. Kind of data set: Antileishmanial activity against GFP tagged Leishmania amazonensis Josefa amastigote infected mouse peritoneal macrophages at 50 uM after 72 hrs. It is filed as functional. In outline: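 GFP L. amazonensis (Josefa)-infected mouse peritoneal macrophages (10⁶ cells, 5 × 10⁶ promastigotes, 4 h at 37 °C), washed, exposed to compound for 72 h in 1% DMSO. Monolayer fluorescence measured. Percent inhibition scaled between untreated infected cells and uninfected macrophages. Vehicle control was 1% DMSO. Triplicate means with SD.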

Data set [2] deals with Leishmania amazonensis. In words: Antileishmanial activity against GFP tagged Leishmania amazonensis Josefa promastigote at 50 uM. It is filed as functional. In outline:
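Triplicate wells of 10⁵ GFP-transfected promastigotes in DMEM with 5% serum and 1% DMSO, with compound, held 72 h at 27 °C. Fluorescence intensity read on a plate fluorometer. Results given as percent inhibition, mean of triplicates with SD.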

Data set [3] relates to Peritoneal macrophage cell. Kind of data set: Effect on nitric oxide production in mouse peritoneal macrophages at 50 uM after 48 hrs. Format: functional. In outline:
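Supernatants from mouse peritoneal macrophage cultures incubated 48 h with compound. Nitrite measured by a modified Griess method. IFN-gamma at 10 U/ml served as positive control. Triplicate means.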

A short description of data set [4]: Cytotoxicity against mouse peritoneal macrophages assessed as LDH release at 50 uM after 48 hrs. Format: cell-based. The settings on record: peritoneal macrophage cell. In outline: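 Uninfected adherent mouse peritoneal macrophages exposed to compound for 48 h at 37 °C. LDH released into the medium measured with a commercial kit. 2% Triton X-100 set maximum release and 1% DMSO set minimum. Triplicate means with SD.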
For orientation: LDH leaks from cells whose membrane has failed.

For data set [5], the system named is Leishmania amazonensis. In words: Antiamastigote activity against GFP tagged […] amastigote infected mouse peritoneal macrophages. It is filed as functional, organism-based. In outline: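 Mouse peritoneal macrophages (10⁶) infected 4 h at 37 °C with 5 × 10⁶ GFP-expressing L. amazonensis (Josefa) promastigotes, washed, then cultured 72 h with compound in 1% DMSO. Monolayer fluorescence read as parasite growth. Uninfected macrophages set maximum inhibition and untreated infected cells set minimum. IC50 obtained by linear regression.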

pIC50: −log10 of the molar value.

On to `C=C(C#N)C(O)c1ccc(C(F)(F)F)cc1` (stereo unspecified), for which the Activity with Leishmania amazonensis [1] was 86%; with Leishmania amazonensis [2] it was 62.8%; in data set [3], -4 µM; in data set [4], 36.3%.

Take `C=C(C#N)C(O)c1ccc([N+](=O)[O-])cc1` (stereo unspecified): the Activity with Leishmania amazonensis [1] is 93.9%; in the data set on Leishmania amazonensis [2] it was 47%; in data set [3] it was 5 µM; in data set [4], 41.7%.

Consider `C=C(C#N)C(O)c1ccc(O)c(OC)c1` (stereo unspecified), for which the Activity with Leishmania amazonensis [1] is 19.7%; with Leishmania amazonensis [2], 6.6%; in data set [3], -2.3 µM; in data set [4], 0%.

By pIC50 is commonly meant −log10 of the IC50, conventionally taken in molar units. Turning to `C=C(C#N)C(O)c1ccccc1` (stereo unspecified), the Activity in the data set on Leishmania amazonensis [1] is 48.1%; with Leishmania amazonensis [2] it was 42.2%; in data set [3], -1.6 µM; in data set [4], 0%. This compound gave a pIC50 in the data set with Leishmania amazonensis [5] of 4.31.

On to `C=C(C(=O)OC)C(O)c1ccccc1` (stereo unspecified), for which the Activity in the data set on Leishmania amazonensis [1] was 14.4%; in the data set with Leishmania amazonensis [2], 37.6%; in data set [3], -2.1 µM; in data set [4] it was 0%.

For `C=C(C#N)C(O)c1ccc2c(c1)OCO2` (stereo unspecified), the Activity with Leishmania amazonensis [1] was 9.1%; in the data set with Leishmania amazonensis [2], 25.5%; in data set [3], -2.1 µM; in data set [4], 0%.

For `C=C(C(=O)OC)C(O)c1ccc(C(F)(F)F)cc1` (stereo unspecified), the Activity in the data set on Leishmania amazonensis [1] was 89%; in the data set on Leishmania amazonensis [2] it was 67.6%; in data set [3], -3.5 µM; in data set [4], 36.2%. Further, the negative logarithm of the IC50 (pIC50) in the data set with Leishmania amazonensis [5] was 4.37.

Take `C=C(C#N)C(O)c1ccc(Br)cc1` (stereo unspecified): the Activity came to 84.3% with Leishmania amazonensis [1], 17.5% in the data set on Leishmania amazonensis [2], 2.5 µM in data set [3] and 0% in data set [4]. The same compound gave a pIC50 with Leishmania amazonensis [5] of 4.90.

Regarding pentostam, the Activity was found to be 35.3% in the data set with Leishmania amazonensis [1], 0% with Leishmania amazonensis [2] and 0 µM in data set [3].

`C=C(C#N)C(O)c1cc(OC)ccc1OC` (stereo unspecified): the Activity in the data set on Leishmania amazonensis [1] is 35.3%; in the data set on Leishmania amazonensis [2] it was 22.3%; in data set [3] it was -4.9 µM; in data set [4], 0%.

For the compound `C=C(C#N)C(O)c1ccccc1OC` (stereo unspecified), the Activity in the data set with Leishmania amazonensis [1] was found to be 14.7%; in the data set on Leishmania amazonensis [2], 30%; in data set [3] it was 0.4 µM; in data set [4], 6.1%.

Regarding `C=C(C(=O)OC)C(O)c1ccc(F)cc1` (stereo unspecified), the Activity was 33.6% in the data set on Leishmania amazonensis [1], 32.4% with Leishmania amazonensis [2], -4.8 µM in data set [3] and 0% in data set [4].

As for `C=C(C(=O)OC)C(O)c1ccc([N+](=O)[O-])cc1` (stereo unspecified), the Activity is 80.6% in the data set with Leishmania amazonensis [1], 67.3% in the data set with Leishmania amazonensis [2], -3.7 µM in data set [3] and 41.6% in data set [4].

With `C=C(C#N)C(O)c1ccc2ccccc2c1` (stereo unspecified), the Activity in the data set with Leishmania amazonensis [1] was 95.6%; in the data set on Leishmania amazonensis [2], 24%; in data set [3], -7.1 µM; in data set [4] it was 26.6%. The pIC50 in the data set on Leishmania amazonensis [5] is 4.95.

Turning to `C=C(C#N)C(OC(C)=O)c1ccc([N+](=O)[O-])cc1` (stereo unspecified), the Activity is 21.5% in the data set on Leishmania amazonensis [1], 59.3% in the data set with Leishmania amazonensis [2], 0 µM in data set [3] and 0% in data set [4].

Consider `C=C(C(=O)OC)C(O)c1cccnc1` (stereo unspecified), for which the Activity was determined as 8.9% in the data set on Leishmania amazonensis [1], 39.6% with Leishmania amazonensis [2], 0.1 µM in data set [3] and 13.2% in data set [4].

Consider `C=C(C(=O)OC)C(O)c1ccc(C)cc1` (stereo unspecified), for which the Activity is 28.7% with Leishmania amazonensis [1], 32.4% in the data set on Leishmania amazonensis [2], -3.7 µM in data set [3] and 0% in data set [4].

The values above are taken from ChEMBL document CHEMBL1144484, “High selective leishmanicidal activity of 3-hydroxy-2-methylene-3-(4-bromophenyl)propanenitrile and analogous compounds” (Eur J Med Chem, 2007).
